{"source": "ChEMBL document CHEMBL1629614", "about": "“Inhibition of methionyl-tRNA synthetase by REP8839 and effects of resistance mutations on enzyme activity” (Antimicrob Agents Chemother, 2009)", "proteins": {"B1": {"name": "Methionine--tRNA ligase (Thermus thermophilus (strain HB8 / ATCC 27634 / DSM 579)), P23395 (protein)", "chain": "MEKVFYVTTPIYYVNAEPHLGHAYTTVVADFLARWHRLDGYRTFFLTGTDEHGETVYRAAQAAGEDPKAFVDRVSGRFKRAWDLLGIAYDDFIRTTEERHKKVVQLVLKKVYEAGDIYYGEYEGLYCVSCERFYTEKELVEGLCPIHGRPVERRKEGNYFFRMEKYRPWLQEYIQENPDLIRPEGYRNEVLAMLAEPIGDLSISRPKSRVPWGIPLPWDENHVTYVWFDALLNYVSALDYPEGEAYRTFWPHAWHLIGKDILKPHAVFWPTMLKAAGIPMYRHLNVGGFLLGPDGRKMSKTLGNVVDPFALLEKYGRDALRYYLLREIPYGQDTPVSEEALRTRYEADLADDLGNLVQRTRAMLFRFAEGRIPEPVAGEELAEGTGLAGRLRPLVRELKFHVALEEAMAYVKALNRYINEKKPWELFKKEPEEARAVLYRVVEGLRIASILLTPAMPDKMAELRRALGLKEEVRLEEAERWGLAEPRPIPEEAPVLFPKKEAKVEAKPKEEAWIGIEDFAKVELRVAEVLAAEKHPNADRLLVLRLSLGNEERTVVSGIAKWYRPEELVGKKVVLVANLKPAKLRGIESQGMILAAQEGEALALVTVEGEVPPGAVVK"}, "B2": {"name": "Methionine--tRNA ligase (Haemophilus influenzae (strain ATCC 51907 / DSM 11121 / KW20 / Rd)), P43828 (protein)", "chain": "MTTQPRKILVTCALPYANGAIHLGHMLEHIQADIWVRFQRMRGNKIHFVCADDAHGTPIMLNADKLGITPEELIAKAKADHIRDFAGFNISFDNYHSTHSEENKQLTAEIYNKLKANGFIKSKVISQLFDPEKNMFLPDRFVKGTCPKCKAEDQYGDNCEVCASTYSPMDLINPRSAVSGTTPIVKESEHFFFDLPAFEGMLKEWTRSGSLQSEIANKMQEWFESDLQQWDISRDAPYFGFEIPGAKDKFFYVWLDAPIGYMASFKNLCNREGIDFNEFWAEGSDAELYHFIGKDIVYFHSLFWPAMLEGSGYRKPTNVFAHGYVTVDGAKMSKSRGTFIQASTYLNHIDPECLRYYYAAKLNDRIEDLDFNLEDFVQRVNTDIVNKLVNLASRNAGFIAKRFEGKLADKLEDKSLFAEFTAQAEQIAAYYESREYNKTIREIMALTDKANKYIDEKAPWVIAKEEGKEAELQAVCSMGIELFRVLMSYLKPVLPKLAERAETFLQAELRWDNIHQPLLGHTLAPFKALFSRLEKKQIDAVVEETKALFAAANKAAEKTEAKPTALSAVEPIAETITIDDFAKLDMRVAKVLKCEAVPESNKLLRFELDLGDHTRQVFSGIKAAYNKPEELEGRFVIMVANLAPRKMKFGVSEGMILSAGTGGSDLFLLSADSGVTAGMQVK"}, "B3": {"name": "Methionine--tRNA ligase (Staphylococcus aureus subsp. aureus MW2), Q8NY00 L213W (protein)", "chain": "MAKETFYITTPIYYPSGNLHIGHAYSTVAGDVIARYKRMQGYDVRYLTGTDEHGQKIQEKAQKAGKTEIEYLDEMIAGIKQLWAKLEISNDDFIRTTEERHKHVVEQVFERLLKQGDIYLGEYEGWYSVPDETYYTESQLVDPQYENGKIIGGKSPDSGHEVELVKEESYFFNISKYTDRLLEFYDQNPDFIQPPSRKNEMINNFIKPGLADWAVSRTSFNWGVHVPSNPKHVVYVWIDALVNYISALGYLSDDESLFNKYWPADIHLMAKEIVRFHSIIWPILLMALDLPLPKKVFAHGWILMKDGKMSKSKGNVVDPNILIDRYGLDATRYYLMRELPFGSDGVFTPEAFVERTNFDLANDLGNLVNRTISMVNKYFDGELPAYQGPLHELDEEMEAMALETVKSYTESMESLQFSVALSTVWKFISRTNKYIDETTPWVLAKDDSQKDMLGNVMAHLVENIRYAAVLLRPFLTHAPKEIFEQLNINNPQFMEFSSLEQYGVLTESIMVTGQPKPIFPRLDSEAEIAYIKESMQPPATEEEKEEIPSKPQIDIKDFDKVEIKAATIINAEHVKKSDKLLKIQVDLDSEQRQIVSGIAKFYTPDDIIGKKVAVVTNLKPAKLMGQKSEGMILSAEKDGVLTLVSLPSAIPNGAVIK"}, "B4": {"name": "Methionine--tRNA ligase (Staphylococcus aureus subsp. aureus MW2), Q8NY00 I57N (protein)", "chain": "B3 chain with I57N, W213L"}}, "key": {"[1]": {"compound": "C=C(F)c1sc(CNCCCNc2cc(=O)c3ccccc3[nH]2)c(C)c1Br", "assay": "Activity of Thermus thermophilus HB8 MetRS by ATP:PPi exchange assay in presence of methionine"}, "[2]": {"compound": "C=C(F)c1sc(CNCCCNc2cc(=O)c3ccccc3[nH]2)c(C)c1Br", "assay": "Activity of Thermus thermophilus HB8 MetRS by ATP:PPi exchange assay in presence of ATP"}, "[3]": {"compound": "C=C(F)c1sc(CNCCCNc2cc(=O)c3ccccc3[nH]2)c(C)c1Br", "assay": "Activity of Haemophilus influenzae MetRS by ATP:PPi exchange assay in presence of methionine"}, "[4]": {"compound": "C=C(F)c1sc(CNCCCNc2cc(=O)c3ccccc3[nH]2)c(C)c1Br", "assay": "Activity of Haemophilus influenzae MetRS by ATP:PPi exchange assay in presence of ATP"}, "[5]": {"compound": "C=C(F)c1sc(CNCCCNc2cc(=O)c3ccccc3[nH]2)c(C)c1Br", "assay": "Activity of Staphylococcus aureus MetRS L213W mutant by ATP:PPi exchange assay in presence of methionine", "summary_of_the_method": "(§1)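 Purified S. aureus MetRS (wild type or mutant; E. coli-expressed, ammonium sulfate cut, anion exchange) at 30 nM. ATP:PPi exchange at 30°C in 100 mM Tris-HCl pH 8.0, 5–10 mM Mg acetate, 80 mM KCl, 2.5 mM DTT, [32P]PPi plus cold PPi equal to ATP. Quenched with EDTA over 1–10 min, PEI-cellulose TLC, phosphorimager. Initial velocities versus varied ATP or methionine fit to Michaelis-Menten.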"}, "[6]": {"compound": "C=C(F)c1sc(CNCCCNc2cc(=O)c3ccccc3[nH]2)c(C)c1Br", "assay": "Ratio of Kcat to Km for Staphylococcus aureus MetRS L213W mutant in presence of ATP", "summary_of_the_method": "(§2)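 Purified recombinant S. aureus MetRS (30 nM) was assayed by ATP:PPi exchange at 30°C in Tris pH 8.0 with Mg acetate, KCl and DTT. [32P]PPi was matched to ATP, and ATP or methionine was varied. Time points from 1 to 10 min were quenched with EDTA, separated by PEI-cellulose TLC and read by phosphorimager. Initial rates were fitted to Michaelis-Menten.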"}, "[7]": {"compound": "C=C(F)c1sc(CNCCCNc2cc(=O)c3ccccc3[nH]2)c(C)c1Br", "assay": "Ratio of Kcat to Km for Staphylococcus aureus MetRS L213W mutant in presence of methionine", "summary_of_the_method": "as §2"}, "[8]": {"compound": "C=C(F)c1sc(CNCCCNc2cc(=O)c3ccccc3[nH]2)c(C)c1Br", "assay": "Activity of streptococcus aureus MetRS L213W mutant by scintillation proximity assay in presence of tRNA", "conditions": "Staphylococcus aureus"}, "[9]": {"compound": "C=C(F)c1sc(CNCCCNc2cc(=O)c3ccccc3[nH]2)c(C)c1Br", "assay": "Ratio of Kcat to Km for Staphylococcus aureus MetRS L213W mutant in presence of tRNA", "summary_of_the_method": "(§3)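 Purified recombinant S. aureus MetRS was assayed by tRNA aminoacylation at 30°C for 1 to 7.5 min to obtain initial rates. Buffer was Tris pH 8.0 with Mg acetate, 2.5 mM ATP, KCl, DTT, BSA, [3H]methionine and crude E. coli tRNA. Reactions were EDTA-stopped, and charged tRNA was read by scintillation proximity with polylysine beads at pH 2.0.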"}, "[10]": {"compound": "C=C(F)c1sc(CNCCCNc2cc(=O)c3ccccc3[nH]2)c(C)c1Br", "assay": "Activity of Staphylococcus aureus MetRS L213W mutant by ATP:PPi exchange assay in presence of ATP", "summary_of_the_method": "as §1"}, "[11]": {"compound": "C=C(F)c1sc(CNCCCNc2cc(=O)c3ccccc3[nH]2)c(C)c1Br", "assay": "Activity of Staphylococcus aureus MetRS I57N mutant by ATP:PPi exchange assay in presence of methionine", "summary_of_the_method": "as §1"}, "[12]": {"compound": "C=C(F)c1sc(CNCCCNc2cc(=O)c3ccccc3[nH]2)c(C)c1Br", "assay": "Ratio of Kcat to Km for Staphylococcus aureus MetRS I57N mutant in presence of ATP", "summary_of_the_method": "as §2"}, "[13]": {"compound": "C=C(F)c1sc(CNCCCNc2cc(=O)c3ccccc3[nH]2)c(C)c1Br", "assay": "Ratio of Kcat to Km for Staphylococcus aureus MetRS I57N mutant in presence of methionine", "summary_of_the_method": "as §2"}, "[14]": {"compound": "C=C(F)c1sc(CNCCCNc2cc(=O)c3ccccc3[nH]2)c(C)c1Br", "assay": "Activity of streptococcus aureus MetRS I57N mutant by scintillation proximity assay in presence of tRNA", "conditions": "Staphylococcus aureus"}, "[15]": {"compound": "C=C(F)c1sc(CNCCCNc2cc(=O)c3ccccc3[nH]2)c(C)c1Br", "assay": "Ratio of Kcat to Km for Staphylococcus aureus MetRS I57N mutant in presence of tRNA", "summary_of_the_method": "as §3"}, "[16]": {"compound": "C=C(F)c1sc(CNCCCNc2cc(=O)c3ccccc3[nH]2)c(C)c1Br", "assay": "Activity of Staphylococcus aureus MetRS I57N mutant by ATP:PPi exchange assay in presence of ATP", "summary_of_the_method": "as §1"}}, "note": "Positions count from the first letter of the chain named. Names and notes keep the numbering of the source.", "data": [{"protein": "B1", "values": [{"measurement": "Km", "setting": "[1]", "value": 18, "unit": "µM"}, {"measurement": "Km", "setting": "[2]", "value": 180, "unit": "µM"}]}, {"protein": "B2", "values": [{"measurement": "Km", "setting": "[3]", "value": 250, "unit": "µM"}, {"measurement": "Km", "setting": "[4]", "value": 1200, "unit": "µM"}]}, {"protein": "B3", "values": [{"measurement": "Km", "setting": "[5]", "value": 100, "unit": "µM"}, {"measurement": "kcat", "setting": "[5]", "value": 10, "unit": "s⁻¹"}, {"measurement": "kcat/Km", "setting": "[6]", "value": 17000, "unit": "M⁻¹ s⁻¹"}, {"measurement": "kcat/Km", "setting": "[7]", "value": 100000, "unit": "M⁻¹ s⁻¹"}, {"measurement": "Km", "setting": "[8]", "value": 1.7, "unit": "µM"}, {"measurement": "kcat", "setting": "[8]", "value": 0.54, "unit": "s⁻¹"}, {"measurement": "kcat/Km", "setting": "[9]", "value": 320000, "unit": "M⁻¹ s⁻¹"}, {"measurement": "Km", "setting": "[10]", "value": 595, "unit": "µM"}]}, {"protein": "B4", "values": [{"measurement": "Km", "setting": "[11]", "value": 25, "unit": "µM"}, {"measurement": "kcat", "setting": "[11]", "value": 14, "unit": "s⁻¹"}, {"measurement": "kcat/Km", "setting": "[12]", "value": 17000, "unit": "M⁻¹ s⁻¹"}, {"measurement": "kcat/Km", "setting": "[13]", "value": 560000, "unit": "M⁻¹ s⁻¹"}, {"measurement": "Km", "setting": "[14]", "value": 0.93, "unit": "µM"}, {"measurement": "kcat", "setting": "[14]", "value": 0.023, "unit": "s⁻¹"}, {"measurement": "kcat/Km", "setting": "[15]", "value": 25000, "unit": "M⁻¹ s⁻¹"}, {"measurement": "Km", "setting": "[16]", "value": 820, "unit": "µM"}]}]}
